Data reported in ChEMBL document CHEMBL3286129, “Optimization of peptidomimetic boronates bearing a P3 bicyclic scaffold as proteasome inhibitors” (Eur J Med Chem, 2014).

Key:
[1] = Growth inhibition of human OVCAR4 cells; format: functional
NCI-H23 = assay: Growth inhibition of human NCI-H23 cells; format: functional
[2] = Growth inhibition of human UO31 cells; format: functional; details: UO-31
[3] = target: T1, Proteasome Macropain subunit MB1 (Homo sapiens, UniProt P28074); assay: Inhibition of chymotrypsin-like activity of 20S proteasome in human erythrocytes using Suc-Leu-Leu-Val-Tyr-AMC as substrate by fluorescence assay; details: read-out: Ki
T1 sequence (P28074 whole entry): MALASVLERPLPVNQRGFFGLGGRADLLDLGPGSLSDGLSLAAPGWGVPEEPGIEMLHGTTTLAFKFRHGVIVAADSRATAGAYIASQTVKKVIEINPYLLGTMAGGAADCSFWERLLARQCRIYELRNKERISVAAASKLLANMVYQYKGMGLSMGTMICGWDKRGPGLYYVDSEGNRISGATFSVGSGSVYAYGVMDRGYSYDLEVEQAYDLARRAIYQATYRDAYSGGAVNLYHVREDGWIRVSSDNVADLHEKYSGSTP

HL-60(TB) = assay: Growth inhibition of human HL-60(TB) cells; format: functional; details: read-out: LC50 (the source's name)
HT-29 = assay: Growth inhibition of human HT-29 cells; format: functional
SN12C = assay: Growth inhibition of human SN12C cells; format: functional
SNB-19 = assay: Growth inhibition of human SNB19 cells; format: functional
[4] = Growth inhibition of human SF539 cells; format: functional
[5] = Cytotoxicity against human breast cancer cells assessed as cell growth at 10 uM relative to control; format: functional; details: Cancer cell lines, read-out: Activity
How it was run: (§1)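 Single-concentration screen against a panel of human cancer cell lines. Each value is the mean percent growth across the cell lines of that tumour subpanel.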

NCI-H522 = assay: Growth inhibition of human NCI-H522 cells; format: functional
[6] = Cytotoxicity against human renal cancer cells assessed as cell growth at 10 uM relative to control; format: functional; details: Cancer cell lines, read-out: Activity; how it was run: as §1
U-251 = assay: Growth inhibition of human U251 cells; format: functional
CAKI-1 = assay: Growth inhibition of human CAKI-1 cells; format: functional
SF-268 = assay: Growth inhibition of human SF268 cells; format: functional
SNB-75 = assay: Growth inhibition of human SNB75 cells; format: functional
RPMI-8226 = assay: Growth inhibition of human RPMI8226 cells; format: functional
A549 = assay: Growth inhibition of human A549/ATCC cells; format: functional
SK-OV-3 = assay: Growth inhibition of human SKOV3 cells; format: functional
KM12 = assay: Growth inhibition of human KM12 cells; format: functional
SK-MEL-5 = assay: Growth inhibition of human SK-MEL-5 cells; format: functional
COLO 205 = assay: Growth inhibition of human COLO205 cells; format: functional
MCF7 = assay: Growth inhibition of human MCF7 cells; format: functional
[7] = Growth inhibition of human HOP92 cells; format: functional
[8] = Growth inhibition of human OVCAR5 cells; format: functional; details: OVCAR-5
MDA-MB-435 = assay: Growth inhibition of human MDA-MB-435 cells; format: functional
T47D = assay: Growth inhibition of human T47D cells; format: functional
CCRF-CEM = assay: Growth inhibition of human CCRF-CEM cells; format: functional
[9] = Cytotoxicity against human leukemia cells assessed as cell growth at 10 uM relative to control; format: functional; details: read-out: Activity; how it was run: as §1
[10] = Growth inhibition of human LOXIMVI cells; format: functional; details: LOX IMVI
[11] = Cytotoxicity against human prostate cancer cells assessed as cell growth at 10 uM relative to control; format: functional; details: Cancer cell lines, read-out: Activity; how it was run: as §1
[12] = Growth inhibition of human SF295 cells; format: functional; details: SF-295
SK-MEL-28 = assay: Growth inhibition of human SK-MEL-28 cells; format: functional
ACHN = assay: Growth inhibition of human ACHN cells; format: functional
[13] = Growth inhibition of human OVCAR8 cells; format: functional
A498 = assay: Growth inhibition of human A498 cells; format: functional
Malme-3M = assay: Growth inhibition of human MALME-3M cells; format: functional
SK-MEL-2 = assay: Growth inhibition of human SK-MEL-2 cells; format: functional
[14] = Growth inhibition of human MOLT4 cells; format: functional
MDA-MB-468 = assay: Growth inhibition of human MDA-MB-468 cells; format: functional
[15] = read-out: LC50 (the source's name)

## CC(C)C[C@H](NC(=O)CCn1ccc2ccc(Br)cc2c1=O)B(O)O
[1]; OVCAR-4
  GI50: 2.06 µM
  TGI: > 100 µM
[1]; OVCAR-4, read-out: LC50 (the source's name)
  CC50: > 100 µM
NCI-H23
  GI50: 1.59 µM
  TGI: > 100 µM
NCI-H23; [15]
  CC50: > 100 µM
[2]
  GI50: 0.98 µM
  LC50: > 100 µM
  TGI: 15.4 µM
[3]
  Ki: 0.06 µM
HL-60(TB)
  CC50: > 100 µM
HT-29
  GI50: 0.45 µM
  LC50: > 100 µM
  TGI: > 100 µM
SN12C
  GI50: 1.5 µM
  TGI: 11.5 µM
SN12C; [15]
  CC50: > 100 µM
SNB-19
  GI50: 0.96 µM
  TGI: > 100 µM
SNB-19; [15]
  CC50: > 100 µM
[4]; SF-539
  GI50: 0.21 µM
  TGI: 0.6 µM
[4]; SF-539, read-out: LC50 (the source's name)
  CC50: > 100 µM
[5]
  growth at 10 µM: 2.31%
NCI-H522
  GI50: 0.3 µM
  LC50: > 100 µM
  TGI: 2.25 µM
[6]
  growth at 10 µM: -4%
U-251
  GI50: 1.18 µM
  TGI: > 100 µM
U-251; [15]
  CC50: > 100 µM
CAKI-1
  GI50: 0.47 µM
  TGI: 10 µM
CAKI-1; [15]
  CC50: > 100 µM
SF-268
  GI50: 0.7 µM
  LC50: > 100 µM
  TGI: 3.85 µM
SNB-75
  GI50: 0.46 µM
  LC50: > 100 µM
  TGI: 3.82 µM
RPMI-8226
  GI50: 0.32 µM
  TGI: > 100 µM
RPMI-8226; [15]
  CC50: > 100 µM
A549
  GI50: 2.39 µM
  TGI: > 100 µM
A549; [15]
  CC50: > 100 µM
SK-OV-3
  GI50: 2.36 µM
  LC50: > 100 µM
  TGI: 71.5 µM
KM12
  GI50: 1.33 µM
  LC50: > 100 µM
  TGI: 4.38 µM
SK-MEL-5
  GI50: 0.37 µM
  LC50 (concentration killing 50% of cells): 82.5 µM
  TGI: 3.11 µM
COLO 205
  GI50: 0.85 µM
  TGI: > 100 µM
COLO 205; [15]
  CC50: > 100 µM
MCF7
  GI50: 0.39 µM
  TGI: > 100 µM
MCF7; [15]
  CC50: > 100 µM
[7]; HOP-92
  GI50: 1.34 µM
  TGI: 5.61 µM
[7]; HOP-92, read-out: LC50 (the source's name)
  CC50: > 100 µM
[8]
  GI50: 3.15 µM
  LC50: > 100 µM
  TGI: 97.3 µM
MDA-MB-435
  GI50: 0.18 µM
  TGI: 0.37 µM
MDA-MB-435; [15]
  CC50: 0.78 µM
T47D
  GI50: 0.78 µM
  TGI: 6.09 µM
T47D; [15]
  CC50: > 100 µM
CCRF-CEM
  GI50: 0.43 µM
  TGI: > 100 µM
CCRF-CEM; [15]
  CC50: > 100 µM
[9]
  growth at 10 µM: 0.02%
[10]
  GI50: 0.22 µM
  TGI: 0.61 µM
[11]
  growth at 10 µM: 34.5%
[12]
  GI50: 0.58 µM
  LC50: 75.5 µM
  TGI: 4.51 µM
SK-MEL-28
  GI50: 0.52 µM
  TGI: 29.7 µM
SK-MEL-28; [15]
  CC50: > 100 µM
ACHN
  GI50: 0.41 µM
  TGI: > 100 µM
ACHN; [15]
  CC50: > 100 µM
[13]; OVCAR-8
  GI50: 3.64 µM
  TGI: > 100 µM
[13]; OVCAR-8, read-out: LC50 (the source's name)
  CC50: > 100 µM
A498
  GI50: 0.13 µM
  LC50: > 100 µM
  TGI: 0.74 µM
Malme-3M
  GI50: 0.68 µM
  TGI: 7.95 µM
Malme-3M; [15]
  CC50: > 100 µM
SK-MEL-2
  GI50: 0.46 µM
  LC50: > 100 µM
  TGI: 4.56 µM
[14]; MOLT-4
  GI50: 0.31 µM
  TGI: > 100 µM
[14]; MOLT-4, read-out: LC50 (the source's name)
  CC50: > 100 µM
MDA-MB-468
  GI50: 0.26 µM
  TGI: 0.74 µM
MDA-MB-468; [15]
  CC50: > 100 µM
